High-throughput results: PubChem, The Scripps Research Institute Molecular Screening Center
HTR5A ag ctr – activates human HTR5A in OPRM1-OPRD1 agonist counter-screen. P47898. HTR5A agonist assay, luminescence, cell-based. activation, % at 9.3 µM. actives 0.61% (n = 340,000). AID 504692; in the data active = activation mostly above about 9.5%, no sharp cut-off; inactive = mostly below about 7.6%
Target sequence (P47898 whole entry, looked up): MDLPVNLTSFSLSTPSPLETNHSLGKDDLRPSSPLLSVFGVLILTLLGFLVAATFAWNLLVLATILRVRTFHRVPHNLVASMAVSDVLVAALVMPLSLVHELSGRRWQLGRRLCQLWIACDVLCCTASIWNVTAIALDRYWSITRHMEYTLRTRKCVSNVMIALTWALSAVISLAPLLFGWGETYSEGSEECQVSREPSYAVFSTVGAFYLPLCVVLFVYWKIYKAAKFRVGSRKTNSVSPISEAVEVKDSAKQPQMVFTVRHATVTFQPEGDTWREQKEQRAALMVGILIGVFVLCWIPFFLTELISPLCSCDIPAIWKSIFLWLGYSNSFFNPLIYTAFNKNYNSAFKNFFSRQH
HTR5A inv ag – counter-screen for OPRM1-OPRD1 inverse agonists: human HTR5A inverse agonism; P47898; HTR5A cell line, luminescence; inhibition, % at 9.3 µM; actives 0.083% (n = 340,000); in the data active = inhibition mostly above about 23%, no sharp cut-off; inactive = mostly below about 18%
MC4R antagonist – human MC4R antagonism in cAMP assay. P32245. MC4R-expressing cells, MTII-stimulated cAMP, LANCE TR-FRET. inhibition, % at 6.5 µM. actives 0.48% (n = 360,000);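 active = inhibition above its plate's cutoff, the mean of tested wells on that plate plus 3 SD, cut at about 29% in these data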
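Test system: U2OS cells stably expressing human melanocortin 4 receptor (MC4R); also added: Melanotan II challenge; compound: 6.5 µM single dose; timing: 30-min compound preincubation, 1-h Melanotan II challenge, 1-h detection, room temperature; signal: Eu-cAMP/anti-cAMP TR-FRET, emission 671 nm; repeats: one well per compound, no replicates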
OPRM1-OPRD1 ag – OPRM1-OPRD1 heterodimerization agonism | actives 0.3% (n = 340,000) | activation, % at 9.3 µM | cells, luminescence | P35372+P41143; in the data active = activation above about 18%
MC4R ag barr – agonists of human melanocortin 4 receptor (MC4R) beta-arrestin; P32245; U2OS MC4R beta-arrestin complementation, luminescence; percent of melanotan II response, DMSO zero; activation, % at 8.9 µM; actives 0.98% (n = 360,000); AID 540308;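 active = activation above a per-plate cutoff, the mean activation of sample wells on that plate plus 3 SD, cut at about 8% in these data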
MOR-DOR inv ag – inverse agonist of human OPRM1-OPRD1 heterodimerization. actives 0.21% (n = 340,000). inhibition, % at 9.3 µM. P35372+P41143. cell-based MOR-DOR heterodimer luminescence, inverse agonism; in the data active = inhibition above about 22%, passing the limit was not always enough
MC4R barr conf – human MC4R beta-arrestin agonism confirmation | U2OS MC4R beta-arrestin recruitment, luminescence; scaled DMSO 0%, Melanotan II 100% | shares compounds with MC4R ag barr | AID 602192 | actives 31% (n = 2,400) | activation, % at 8.9 µM;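 active = mean activation across replicates above the hit cutoff set in the earlier primary screen, cut at about 8% in these data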
MOR-DOR barr ag – activates mu-delta opioid heterodimer, MC4R agonist counter-screen | U2OS PathHunter beta-arrestin, beta-gal luminescence; percent of deltorphin B response, DMSO zero | actives 5.8% (n = 2,400) | shares compounds with MC4R ag barr | AID 602194 | activation, % at 9.2 µM;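 active = mean activation across replicates exceeds the hit threshold derived in the earlier primary screen, cut at about 18% in these data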
Of the large screens only hits and unclear results are named; the others gave an inactive call (follow-up assays come after a bar, where shown). In the library only some 2.4% were active in any assay of this set; here they are far more common.

Cc1c(Cl)cccc1N=c1c([N+](=O)[O-])nn(-c2ccccc2)n1O	MC4R ag barr 24 | MC4R barr conf inactive | MOR-DOR barr ag inactive
Cc1sc2nc(CSCC(=O)N(CCC#N)c3ccccc3F)[nH]c(=O)c2c1C	none
Cc1ccc(NC(=O)c2sc(N)nc2-c2ccc([N+](=O)[O-])cc2)cc1C	MC4R ag barr 11.4 | MC4R barr conf inactive | MOR-DOR barr ag inactive
Cc1ccc(S(=O)(=O)NCC(=O)OC(C)C(=O)c2ccccc2)cc1 (stereo unspecified)	none
CN1CCN(C(=O)c2ccc3c(c2)N(Cc2ccc(F)cc2)C(=O)c2ccccc2S3=O)CC1 (stereo unspecified)	none
Fc1ccc(-[n+]2nc(Nc3ccccc3)sc2-c2c(Cl)cccc2Cl)cc1	none
CC(C)OC(=O)c1c(NC(=O)Cn2cnc([N+](=O)[O-])n2)sc2c1CCCC2	MC4R ag barr 9.9 | MC4R barr conf inactive | MOR-DOR barr ag inactive
CC(C)(C)C1CCc2c(sc3ncn(N)c(=N)c23)C1 (stereo unspecified)	none
CC(=O)N(Cc1c(C)nn(-c2ccccc2)c1Cl)c1ccc(Cl)cc1	none
O=C(CCCn1c(SCC(=O)c2ccc(F)cc2)nc2ccccc2c1=O)NCc1ccccc1	MC4R ag barr 24 | MC4R barr conf inactive | MOR-DOR barr ag inactive
O=C(Nc1nccs1)c1ccc(COc2c(F)c(F)cc(F)c2F)cc1	MC4R ag barr 11 | MC4R barr conf inactive | MOR-DOR barr ag inactive
COc1ccc(/C=N/NC(=O)c2nc(-c3ccccc3)cc(-c3ccccc3)n2)cc1OC	MC4R ag barr 19 | MC4R barr conf inactive | MOR-DOR barr ag inactive
COC(=O)CCC(C)C1CCC2C3C(OC(C)=O)CC4CC(O)CCC4(C)C3CC(O)C12C (stereo unspecified)	none (no result: HTR5A ag ctr, HTR5A inv ag, OPRM1-OPRD1 ag, MOR-DOR inv ag)
CC1=CC(C)(C)n2c(O)c(N=NC(N)=S)c3cc(C)cc1c32	MC4R ag barr 16 | MC4R barr conf 14 | MOR-DOR barr ag inactive
O=C(O)c1cccnc1SC1CC(=O)N(c2ccc(OC(F)F)cc2)C1=O (stereo unspecified)	none
CCNC(=S)N1CCN(Cc2ccc3c(c2)OCO3)CC1	none
COc1cc(OC)cc(C(=O)OCC(=O)Nc2ccc(N3CCCCC3)cc2)c1	MC4R ag barr 13 | MC4R barr conf inactive | MOR-DOR barr ag inactive
CCc1nn(CC(=O)NCc2cccnc2)c(=O)c2cc3occc3n12	none
Cc1cccc(Nc2ncnc3onc(-c4cccc(Cl)c4)c23)c1	MC4R ag barr 11.2 | MC4R barr conf inactive | MOR-DOR barr ag inactive
COCCn1c(SCC(=O)N2CCCC2)nc2c(c1=O)SCC2	none (no result: HTR5A ag ctr, HTR5A inv ag, OPRM1-OPRD1 ag, MOR-DOR inv ag)
Cc1ccc(-c2cc(C(=O)N(C)Cc3cnn(C)c3C)c3cc(Br)ccc3n2)cc1	MC4R ag barr 9.7 | MC4R barr conf inactive | MOR-DOR barr ag inactive
O=C(Cc1cccc([N+](=O)[O-])c1)Nc1ccc(C(=O)N2CCOCC2)cc1	none
Cc1cc(C)c2nc(-c3ccccn3)cc(C(=O)Nc3cc(C)on3)c2c1	MC4R ag barr 16.2 | MC4R barr conf inactive | MOR-DOR barr ag inactive
COc1cc(-c2cc(NC(C)=O)c3ncc(-c4ccc(F)cc4)n3c2)cc(OC)c1OC	MC4R ag barr 11.9 (no result: HTR5A ag ctr, HTR5A inv ag, OPRM1-OPRD1 ag, MOR-DOR inv ag) | MC4R barr conf 8.6 | MOR-DOR barr ag inactive
CC(=O)Nc1cc(-c2ccccc2)cn2c(-c3ccc(F)cc3)cnc12	MC4R ag barr 26.0 (no result: HTR5A ag ctr, HTR5A inv ag, OPRM1-OPRD1 ag, MOR-DOR inv ag) | MC4R barr conf 26.6 | MOR-DOR barr ag inactive
Cc1cccc(NC(=O)COC(=O)c2ccc(S(=O)(=O)N3CCCCCC3)cc2)c1	MC4R ag barr 12 | MC4R barr conf inactive | MOR-DOR barr ag inactive
COc1cccc(-c2cnc3c(NC(C)=O)cc(-c4ccsc4)cn23)c1	MC4R ag barr 37.3 (no result: HTR5A ag ctr, HTR5A inv ag, OPRM1-OPRD1 ag, MOR-DOR inv ag) | MC4R barr conf 41.6 | MOR-DOR barr ag inactive
C[C@@H]1CN([C@H](C)CO)C(=O)c2c(c3ccccc3n2C)-c2ccccc2CO[C@H]1CN(C)C(=O)Nc1ccccc1	none (no result: HTR5A ag ctr, HTR5A inv ag, OPRM1-OPRD1 ag, MOR-DOR inv ag)
O=C(Nc1ccc(OCc2ccccc2)cc1)c1cccs1	none
